{"source": "paper PMC10560980", "about": "(International Journal for Parasitology: Drugs and Drug …, 2023)", "key": {"[1]": {"test_system": "L. donovani DD8 amastigotes", "assay": "L. donovani intracellular amastigote imaging assay in THP-1 cells", "assay_type": "cell-based", "details": "Leishmania donovani, THP-1, 96 h, read-out: IC50 (M; mean ± SD) L. donovani", "outline": "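L. donovani DD8 promastigotes were kept in modified M199 Hanks medium, pH 6.8, with 10% heat-inactivated FBS at 27 °C. PMA-differentiated THP-1 cells were infected with metacyclic promastigotes (1:5 host:parasite), then exposed 96 h to 80–0.004 µM final. Cells were fixed in 4% paraformaldehyde, stained with SYBR green/CellMask Deep Red and imaged at 20x; an infected cell held >3 parasites. Controls were 2 µM amphotericin B and 0.4% DMSO. Assays ran twice in triplicate; IC50 came from 4-parameter regression.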"}, "[2]": {"test_system": "assemblage B G. duodenalis BRIS/91/HEPU/1279 trophozoites", "assay": "G. duodenalis compound susceptibility assay", "assay_type": "cell-based", "details": "Giardia duodenalis"}, "[3]": {"test_system": "G. duodenalis BRIS/87/HEPU/713 assemblage A", "assay": "G. duodenalis compound susceptibility assay", "assay_type": "cell-based", "details": "Giardia duodenalis, 48 h, read-out: IC50 (nM; mean ± SD) AA"}, "[4]": {"test_system": "MTZ resistant assemblage B BRIS/91/HEPU/1279m1 parasites", "assay": "G. duodenalis compound susceptibility assay", "assay_type": "cell-based", "details": "Giardia duodenalis, 48 h, read-out: IC50 (nM; mean ± SD) AB-MTZ", "outline": "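The metronidazole-resistant assemblage B line was kept in modified TYI-S-33 with 10% heat-inactivated FBS and penicillin/streptomycin under 15 µM metronidazole, withdrawn two days before testing. Trophozoites had 48 h dose-response exposure and were scored by automated microscopy, at least three times in triplicate. Inhibition was taken versus DMSO vehicle minus media background. IC50 came from 4-parameter variable-slope nonlinear regression.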"}, "[5]": {"test_system": "BRIS/91/HEPU/1279 trophozoites", "assay": "Minimum lethal concentration", "assay_type": "cell-based, Giardia duodenalis", "details": "48 h exposure, then four days in culture", "outline": "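Assemblage B BRIS/91/HEPU/1279 trophozoites in modified TYI-S-33 were exposed to compound for 48 h. They were then returned to drug-free culture for four more days and imaged by brightfield at 10x to judge regrowth. Albendazole ran alongside. Experiments were done at least three times in duplicate.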"}, "[6]": {"test_system": "Neonatal Foreskin Fibroblasts (NFF)", "assay": "Mammalian cell susceptibility assay", "assay_type": "cell-based, human", "details": "for IC50: read-out: IC50 (M; mean ± SD) NFF; for Selectivity: NFF IC50 / Giardia IC50"}, "[7]": {"test_system": "Human Embryonic Kidney (HEK-293) cells", "assay": "Mammalian cell susceptibility assay, HEK-293", "assay_type": "cell-based", "details": "HEK293, read-out: growth inhibition, HEK293"}, "[8]": {"test_system": "Plasmodium falciparum 3D7 asexual erythrocytic parasites", "assay": "48 h [3H]-hypoxanthine incorporation assay", "assay_type": "cell-based", "details": "for IC50: Plasmodium falciparum, 3D7, 48 h, read-out: IC50 (M; mean ± SD) P. falciparum; for average % inhibition at highest concentration tested, P. falciparum: at 5.0 × 10^−5 M (50 μM), 50 µM", "outline": "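Compound exposure and [3H]-hypoxanthine uptake ran 48 h. Controls were uninfected RBC background, untreated, DMSO vehicle and chloroquine. % inhibition was taken versus matched vehicle minus background. At least two independent assays were run in triplicate. Where no IC50 could be fitted, % inhibition at the highest concentration was reported.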"}, "[9]": {"test_system": "Trypanosoma cruzi Tulahuen strain intracellular amastigotes", "assay": "T. cruzi intracellular amastigote imaging assay in 3T3 cells", "assay_type": "cell-based", "details": "for IC50: Trypanosoma cruzi, TULAHUEN, NIH3T3, read-out: IC50 (M; mean ± SD) T. cruzi", "outline": "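T. cruzi Tulahuen was maintained in 3T3 fibroblasts in phenol red-free RPMI with 10% FBS and passaged with freshly egressed trypomastigotes. Intracellular amastigotes were scored by high-content imaging, with final concentrations up to 73.2 µM. Each compound was run as single point over three experimental replicates. Controls were 30 µM puromycin (host cells) and 12 µM nifurtimox (amastigotes). IC50 came from 4-parameter variable-slope nonlinear regression.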"}, "[10]": {"test_system": "Enterococci faecalis (ATCC 29212)", "assay": "Antibacterial microbroth dilution", "assay_type": "cell-based", "details": "20 h exposure, LB broth", "outline": "(§1)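 Broth microdilution per CLSI in LB broth. A 20 mM test-compound solution was diluted in LB broth. Organisms were exposed to compound for 20 h, then growth inhibition was scored to define the MIC. Ampicillin was the positive control.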"}, "[11]": {"test_system": "Escherichia coli (ATCC 25922)", "assay": "Antibacterial microbroth dilution", "assay_type": "cell-based", "details": "20 h exposure, LB broth", "outline": "as §1"}, "[12]": {"test_system": "Staphylococcus aureus (ATCC 29213)", "assay": "Antibacterial microbroth dilution", "assay_type": "cell-based", "details": "20 h exposure, LB broth", "outline": "as §1"}, "G. duodenalis BAH2c2": {"test_system": "G. duodenalis BAH2c2", "assay": "In vivo efficacy in mouse model of giardiasis", "design": "species or system outbred Swiss mice", "outline": "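Seven-day-old outbred Swiss pups (groups of ten) were orally gavaged with 10^5 BAH2c2 trophozoites in 0.9% saline. Faecal cysts were tracked daily by centrifugal flotation and immunofluorescence counting. About 1 week post-infection, mice received oral gavage once daily for three days: vehicle, test compound, or metronidazole 100 mg/kg. The next day, small-intestine trophozoites were counted manually and large-intestine cysts per gram. Efficacy followed WAAVP guidelines; groups were compared by t-test.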"}, "faecal microbiome": {"test_system": "faecal microbiome", "assay": "Microbiome assessment", "assay_type": "in vivo, outbred Swiss mice", "outline": "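Three groups of 12 outbred Swiss mice received vehicle control, metronidazole 100 mg/kg or test compound 7.4 mg/kg daily on days 1, 2 and 3. Faecal samples were collected from individual animals on days 0–5 and stored at room temperature in 80% ethanol. About 0.2 g of each sample was homogenised with glass beads in lysis buffer for 16S rRNA profiling.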"}, "Aqueous solubility": {"assay": "Aqueous solubility", "assay_type": "physicochemical"}, "[13]": {"assay": "Storage stability of solid", "assay_type": "physicochemical", "details": "crystalline solid; ambient conditions; several months"}, "Giardia": {"test_system": "Giardia", "details": "in humans; ref Nabarro et al., 2015; cited from earlier work"}, "[14]": {"details": "48 h, read-out: IC50 (M; mean ± SD) Giardia (48h), Compounds Australia samples, assemblage B BRIS/91/HEPU/1279 trophozoites, 48 h, > = highest concentration tested"}, "[15]": {"details": "read-out: IC50 (M; mean ± SD) Giardia AB, purchased (ChemDiv) or synthesized batches, assemblage B BRIS/91/HEPU/1279"}, "[16]": {"details": "0.74 mg/kg for three days, oral gavage, PBS vehicle"}, "[17]": {"details": "7.4 mg/kg daily for three days, 50%PBS/DMSO vehicle, P > 0.05"}, "[18]": {"details": "100 mg/kg for three days, positive control, first experiment"}}, "note": "“Also recorded” adds a separate entry of the source. Read-outs that look alike come from different tables or passages of the source."}
{"smiles": "C[C@@H]1[C@H](O)[C@@H](C)/C=C/C=C/C=C/C=C/C=C/C=C/C=C/[C@H](O[C@@H]2O[C@H](C)[C@@H](O)[C@H](N)[C@@H]2O)C[C@@H]2O[C@](O)(C[C@@H](O)C[C@@H](O)[C@H](O)CC[C@@H](O)C[C@@H](O)CC(=O)O[C@H]1C)C[C@H](O)[C@H]2C(=O)O", "note": "[AMB, Amphotericin B, reference compound]", "values": [{"measurement": "IC50", "setting": "[1]", "result": 87, "unit": "nM"}]}
{"smiles": "Cc1cc2[nH]c(C(=O)Nc3ccccc3Cl)c(CN3CCOCC3)c2s1", "note": "[Compound 2, N-(2-chlorophenyl)-2-methyl-6-(morpholinomethyl)-4H-thieno [3,2-b]pyrrole-5-carboxamide]", "values": [{"measurement": "IC50", "setting": "[2]; [14]", "result": 310, "unit": "nM"}, {"measurement": "IC50", "setting": "[2]; 48 h, read-out: IC50 (nM; mean ± SD) AB, purchased/resynthesised batches, 48 h, BRIS/91/HEPU/1279 assemblage B", "result": "8.6 to 12", "unit": "nM"}, {"measurement": "IC50", "setting": "[2]; [15]", "result": 12, "unit": "nM"}, {"measurement": "IC50", "setting": "[3]", "result": 10, "unit": "nM"}, {"measurement": "IC50", "setting": "[4]", "result": 5.5, "unit": "nM"}, {"measurement": "minimum lethal concentration (MLC)", "setting": "[5]", "result": 0.062, "unit": "µM"}, {"measurement": "IC50", "setting": "[6]; Homo sapiens, Fibroblast", "result": "> 10000", "unit": "nM"}, {"measurement": "inhibition at 100 µM", "setting": "[6]; Homo sapiens, Fibroblast, read-out: growth inhibition, NFF", "result": "< 50", "unit": "%"}, {"measurement": "Selectivity", "setting": "[6]", "result": ">32"}, {"measurement": "selectivity indices", "setting": "[6]; follow up studies, NFF and HEK293 vs Giardia", "result": "> 8333"}, {"measurement": "inhibition at 100 µM", "setting": "[7]", "result": "< 50", "unit": "%"}, {"measurement": "IC50", "setting": "[8]", "result": "> 50000", "unit": "nM"}, {"measurement": "average % inhibition at highest concentration tested, P. falciparum", "setting": "[8]", "result": "< 50", "unit": "%"}, {"measurement": "average % inhibition at highest concentration tested, P. falciparum", "setting": "[8]; listed as 2b", "result": 2.0, "unit": "%"}, {"measurement": "IC50", "setting": "[1]", "result": "> 80000", "unit": "nM"}, {"measurement": "IC50", "setting": "[9]", "result": "> 73000", "unit": "nM"}, {"measurement": "growth inhibition, T. cruzi", "setting": "[9]; up to highest concentration tested", "result": "< 50", "unit": "%"}, {"measurement": "MIC (M) E. faecalis", "setting": "[10]", "result": ">0.0002", "unit": "M"}, {"measurement": "MIC (M) E. coli", "setting": "[11]", "result": ">0.0002", "unit": "M"}, {"measurement": "MIC (M) S. aureus", "setting": "[12]", "result": ">0.0002", "unit": "M"}, {"measurement": "reduction of cyst burden vs vehicle", "setting": "G. duodenalis BAH2c2; [16]", "result": 98.8, "unit": "%"}, {"measurement": "reduction of trophozoite burden vs vehicle", "setting": "G. duodenalis BAH2c2; [16]", "result": 73.5, "unit": "%"}, {"measurement": "reduction of cyst burden vs vehicle", "setting": "G. duodenalis BAH2c2; [17]", "result": 80.1, "unit": "%"}, {"measurement": "reduction of trophozoite burden vs vehicle", "setting": "G. duodenalis BAH2c2; [17]", "result": 54.2, "unit": "%"}, {"measurement": "change in bacterial profile of faecal microbiome", "setting": "faecal microbiome; 7.4 mg/kg daily for three days", "result": "does not impact the normal gut microbiota; also recorded: did not detect any significant (P < 0.05) changes in the bacterial profile; also recorded: did not significantly impact the gut microbial diversity"}, {"measurement": "aqueous solubility", "setting": "Aqueous solubility", "result": "poor"}, {"measurement": "stability to storage", "setting": "[13]", "result": "stable"}]}
{"smiles": "CC1CS(=O)(=O)CCN1/N=C/c1ccc([N+](=O)[O-])o1", "note": "(stereo not shown) [NFX, nifurtimox, reference compound]", "values": [{"measurement": "IC50", "setting": "[9]", "result": 980, "unit": "nM"}]}
{"smiles": "Cc1ncc([N+](=O)[O-])n1CCO", "note": "[MTZ, metronidazole, reference compound]", "values": [{"measurement": "reduction of cyst burden vs vehicle", "setting": "G. duodenalis BAH2c2; [18]", "result": 65.6, "unit": "%"}, {"measurement": "reduction of trophozoite burden vs vehicle", "setting": "G. duodenalis BAH2c2; [18]", "result": 98.1, "unit": "%"}, {"measurement": "change in bacterial profile of faecal microbiome", "setting": "faecal microbiome; 100 mg/kg daily for three days", "result": "significant shift from the vehicle (DMSO/PBS) and compound 2 exposed mice from Day 1–3"}, {"measurement": "reported failure rates", "setting": "Giardia", "result": "up to 40%"}]}
{"smiles": "CCN(CC)CCCC(C)Nc1ccnc2cc(Cl)ccc12", "note": "(stereo not shown) [CQ, chloroquine, reference compound]", "values": [{"measurement": "IC50", "setting": "[6]; Homo sapiens, Fibroblast", "result": 31000, "unit": "nM"}, {"measurement": "IC50", "setting": "[8]", "result": 14, "unit": "nM"}]}
{"smiles": "CC1(C)S[C@@H]2[C@H](NC(=O)[C@H](N)c3ccccc3)C(=O)N2[C@H]1C(=O)O", "note": "[AMP, ampicillin, reference compound]", "values": [{"measurement": "MIC (M) E. faecalis", "setting": "[10]", "result": "<3.7e-05", "unit": "M"}, {"measurement": "MIC (M) E. coli", "setting": "[11]", "result": "<3.7e-05", "unit": "M"}, {"measurement": "MIC (M) S. aureus", "setting": "[12]", "result": "<3.7e-05", "unit": "M"}]}
{"smiles": "CCCSc1ccc2nc(NC(=O)OC)[nH]c2c1", "note": "[ABZ, Albendazole, reference compound]", "values": [{"measurement": "IC50", "setting": "[2]; [14]", "result": 57, "unit": "nM"}, {"measurement": "IC50", "setting": "[2]; [15]", "result": 57, "unit": "nM"}, {"measurement": "minimum lethal concentration (MLC)", "setting": "[5]", "result": 0.15, "unit": "µM"}, {"measurement": "IC50", "setting": "[6]; Homo sapiens, Fibroblast", "result": 1100, "unit": "nM"}, {"measurement": "Selectivity", "setting": "[6]", "result": 19.3}]}
